KCNQ1 inh: inhibitors of human KCNQ1 channel, primary screen, cell-based, thallium flux, high-throughput; Potassium voltage-gated channel subfamily KQT member 1 (Homo sapiens), P51787; CHO-K1 KCNQ1, FluxOR thallium flux fluorescence; stronger effect = higher value; B-score at 10 µM; 1.3% of 310,000 active; AID 2642, 2010;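 active = compounds whose thallium flux B-score, printed positive for inhibition, exceeds three library SD while starting fluorescence stays within three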;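 also: channel opened by potassium depolarization with thallium stimulus after 20 min compound exposure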
hERG rescue: hERG rescue from dofetilide block, primary screen, cell-based, CHO-hERG, FluxOR thallium flux, dofetilide IC70 | Voltage-gated inwardly rectifying potassium channel KCNH2 (Homo sapiens), Q12809 | dofetilide IC70 present | activation (rescue from dofetilide block), less the hit threshold, % at 10 µM | 0.51% of 310,000 active | AID 1511, 2009;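 active = activation above the mean of controls blocked by dofetilide plus 5 SD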;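 also: thallium influx through hERG after potassium depolarization seen as dye fluorescence rise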
KCNK3 block: human KCNK3 channel inhibitors, primary screen, CHO cells, FluxOR thallium flux, B-score | 0.84% of 340,000 active | Potassium channel subfamily K member 3 (Homo sapiens), O14649 | B-score at 10 µM | FluxOR fluorescence; stronger effect = lower value;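 active = B-score under library mean minus 4 SD, starting fluorescence ratio at most library mean plus 5 SD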;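 also: more negative B-score means stronger inhibition of thallium flux through KCNK3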
Kir21 inh: inhibitors of mouse Kir2.1 inward-rectifier potassium channel | 0.85% of 310,000 active | HEK293-Kir2.1, FluxOR thallium flux fluorescence; stronger effect = lower value | B-score at 10 µM;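 active = fluorescence ratio B-score at or below minus 3 SD of library scores, with starting-brightness B-score within 2 SD, cut at about -4.2 in these data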;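 also: channel flux triggered by added potassium and thallium sulfate stimulus; B-score of peak minus minimum fluorescence over baseline after thallium stimulus; more negative B-score means stronger Kir2.1 block with less thallium influx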
KCNK9 block: KCNK9 potassium channel inhibitors, primary screen, HEK293 cells, thallium flux. AID 488922, 2010. 1.2% of 310,000 active. B-score at 10 µM. FluxOR thallium flux fluorescence; stronger effect = lower value. Potassium channel subfamily K member 9 (Homo sapiens), Q9NPC2;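 active = ratio B-score over 3 SD below the library mean, with starting fluorescence within 5 SD of its mean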;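 also: negative B-score means less thallium flux so channel inhibition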
Target sequence (Q9NPC2 whole entry, looked up): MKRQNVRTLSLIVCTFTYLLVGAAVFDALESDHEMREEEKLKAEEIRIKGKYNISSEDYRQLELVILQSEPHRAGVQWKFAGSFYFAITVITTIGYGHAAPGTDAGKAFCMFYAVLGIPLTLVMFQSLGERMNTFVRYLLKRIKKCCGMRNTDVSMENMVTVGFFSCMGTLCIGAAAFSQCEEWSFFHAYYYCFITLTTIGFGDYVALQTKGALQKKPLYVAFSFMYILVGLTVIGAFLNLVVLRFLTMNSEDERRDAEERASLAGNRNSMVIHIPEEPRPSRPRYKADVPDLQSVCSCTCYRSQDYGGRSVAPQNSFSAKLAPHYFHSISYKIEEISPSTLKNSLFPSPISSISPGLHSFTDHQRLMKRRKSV
KCNQ1 pot: potentiators or activators of KCNQ1 channel, primary screen, cell-based, thallium flux, high-throughput; B-score at 10 µM; 0.35% of 310,000 active; CHO-K1 KCNQ1, thallium flux FluxOR fluorescence; stronger effect = higher value; Potassium voltage-gated channel subfamily KQT member 1 (Homo sapiens), P51787; AID 2648, 2010;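 active = fluorescence ratio B-score, a plate-corrected score, at least three library SD, with initial intensity B-score within 5 SD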
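Medium – assay buffer, equal DMSO in all wells · Material – CHO-K1 cell line with stable KCNQ1 potassium channel expression · Signal – kinetic FluxOR thallium fluorescence, 10-s 1-Hz baseline, 110-s post-stimulus read · Compound – single concentration per compound, DMSO matched to controls · Schedule – 37 °C overnight plating, 90-min dark dye load, 20-min compound pretreatment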
KCNK9 block conf: KCNK9 potassium channel inhibitors, confirmation, HEK293 cells, thallium flux, duplicate | AID 492992, 2010 | 43% of 4,900 active | inhibition, % at 10 µM | FluxOR thallium flux fluorescence | shares compounds with KCNK9 block;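 active = thallium signal inhibited by more than 5 SD of the compound-free buffer control wells, on both duplicate plates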;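 also: 0% = assay buffer control wells without compound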
Kir21 sel: mouse Kir2.1 channel inhibition, confirmation, selectivity assay for KCNK9 modulator project, cell-based, HEK293, thallium flux; Kir2.1 cells, FluxOR thallium flux fluorescence; AID 492993, 2010; shares compounds with KCNK9 block; 4% of 4,900 active; inhibition, % at 10 µM;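 active = thallium signal drop more than 5 SD beyond the mean of the no-compound control wells, seen in both duplicate plates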;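 also: signal is fluorescence rise after thallium addition divided by baseline fluorescence; plate controls were assay buffer only for no effect and full block by chlorpromazine control for full effect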
KCNK9 uninduced: thallium flux in non-induced HEK293 cells, confirmation, counter-screen for KCNK9 inhibitor project, cell-based, second counter screen, non-induced KCNK9-HEK293 | shares compounds with KCNK9 block | FluxOR thallium flux | inhibition, % at 10 µM | 40% of 4,900 active | AID 492997, 2010;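 active = thallium signal drop beyond 5 SD of the untreated control mean, on both duplicate plates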;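 also: plate controls were buffer only IC0 wells for no effect and SID17386958 at its maximal inhibitory level for full effect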
The depositor's hits bear a star. The list is not random: actives were taken first. Their share in the collection is about 3.7%.

For CC(C)CN1C(=O)C(=O)N(CC(=O)c2ccc[nH]2)C1=O the results were KCNQ1 inh inactive, hERG rescue -2, KCNK3 block inactive, Kir21 inh -2.2, KCNK9 block inactive and KCNQ1 pot inactive.
For Cc1cc(S(=O)(=O)N2CCN(C(=O)CCC(=O)N3CCOCC3)CC2)ccc1Br the results were KCNQ1 inh inactive, hERG rescue -7, KCNK3 block inactive, Kir21 inh -0.8, KCNK9 block inactive and KCNQ1 pot inactive.
Screening Cc1ccc(S(=O)(=O)Nc2ccccc2C(=O)Nc2nc(-c3ccc(F)cc3)cs2)cc1 returned KCNQ1 inh inactive, hERG rescue -16, KCNK3 block inactive, Kir21 inh -1.5, KCNK9 block -10*, KCNQ1 pot inactive, KCNK9 block conf 64%*, Kir21 sel inactive and KCNK9 uninduced 39%*.
`CCOC(=O)c1ccc(Nc2ncnc3ccc(C)cc23)cc1` gave KCNQ1 inh inactive, hERG rescue -9, KCNK3 block inactive, Kir21 inh -0.98, KCNK9 block inactive and KCNQ1 pot inactive.
`C=CCN(C(=O)c1csnn1)C(C(=O)NC1CCCCC1)c1ccc(F)cc1` (stereo not drawn) gave KCNQ1 inh inactive, hERG rescue -5, KCNK3 block inactive, Kir21 inh 0.55, KCNK9 block inactive and KCNQ1 pot inactive.
Screening CN(Cc1nc2ccccc2c(=O)[nH]1)C(=O)c1cc(-c2ccc(Br)cc2)nc2ccccc12 returned KCNK3 block inactive.
COc1ccccc1C1CCN(C(=O)c2cnn(-c3ccccc3)c2C)CC1 was read as KCNQ1 inh inactive, hERG rescue -12, KCNK3 block inactive, Kir21 inh 0.19, KCNK9 block inactive, KCNQ1 pot inactive, KCNK9 block conf inactive, Kir21 sel inactive and KCNK9 uninduced inactive.
`O=C(Cc1ccccc1)Nc1ccc(NC(=O)c2cccc(Cl)c2)cc1` gave KCNQ1 inh inactive, hERG rescue -2, KCNK3 block inactive, Kir21 inh 1.6, KCNK9 block inactive and KCNQ1 pot inactive.
COc1ccc(O)c(C(=O)c2cc(C(=O)NCCc3ccccc3)c(=O)n(CCc3ccccc3)c2)c1 was read as KCNQ1 inh inactive, hERG rescue -6, KCNK3 block inactive, Kir21 inh -0.02, KCNK9 block inactive, KCNQ1 pot inactive, KCNK9 block conf inactive, Kir21 sel inactive and KCNK9 uninduced inactive.
`COc1ccc(C(C(=O)NC2CCCC2)N(Cc2ccccc2)C(=O)c2nsc(Cl)c2Cl)cc1` (stereo not drawn) gave KCNQ1 inh inactive, hERG rescue -7, KCNK3 block inactive, Kir21 inh -1.2, KCNK9 block inactive and KCNQ1 pot inactive.
CCOC(=O)c1c(C)oc2ccc(NS(=O)(=O)c3ccc4c5c(cccc35)C(=O)N4)cc12 was read as KCNQ1 inh inactive, hERG rescue -11, KCNK3 block inactive, Kir21 inh -0.02, KCNK9 block -10*, KCNQ1 pot inactive, KCNK9 block conf 36%*, Kir21 sel inactive and KCNK9 uninduced inactive.
For COc1ccc(-c2nn(-c3ccccc3)cc2CNC(=O)c2cccc([N+](=O)[O-])c2)cc1 the results were KCNQ1 inh inactive, hERG rescue -9, KCNK3 block inactive, Kir21 inh 0.02, KCNK9 block -11*, KCNQ1 pot inactive, KCNK9 block conf 52%*, Kir21 sel inactive and KCNK9 uninduced 30%*.
`COc1ccc(C(=O)C(OC(=O)c2ccccc2)c2ccccc2)cc1` (stereo not drawn) gave KCNQ1 inh inactive, hERG rescue -6, KCNK3 block inactive, Kir21 inh -0.67, KCNK9 block -14*, KCNQ1 pot inactive, KCNK9 block conf 53%*, Kir21 sel inactive and KCNK9 uninduced 30%*.
`CCOc1ccccc1CNC(=O)c1cc2oc3ccccc3c2n1CC` gave KCNQ1 inh inactive, hERG rescue -11, KCNK3 block inactive, Kir21 inh -0.54, KCNK9 block -9.1*, KCNQ1 pot inactive, KCNK9 block conf 50%*, Kir21 sel inactive and KCNK9 uninduced 30%*.
Screening Cc1c(NC(=O)C(C)Sc2nc(N)cc(=O)[nH]2)c(=O)n(-c2ccccc2)n1C (stereo not drawn) returned KCNK3 block inactive.
Screening O=C(CCn1c(=S)[nH]c2ccccc2c1=O)NCCc1ccc(Cl)cc1 returned KCNQ1 inh inactive, hERG rescue -9, KCNK3 block inactive, Kir21 inh 0.02, KCNK9 block inactive and KCNQ1 pot inactive.
For CCOc1ccc(C(C(=O)NC2CCCC2)N(Cc2ccccc2)C(=O)c2nsc(Cl)c2Cl)cc1 (stereo not drawn) the results were KCNQ1 inh inactive, hERG rescue -6, KCNK3 block inactive, Kir21 inh -0.6, KCNK9 block -15*, KCNQ1 pot inactive, KCNK9 block conf 72%*, Kir21 sel inactive and KCNK9 uninduced 40%*.
`CC(C)C(=O)N1CCN(c2ccccc2NC(=S)NC(=O)c2ccco2)CC1` gave KCNQ1 inh inactive, hERG rescue -4, KCNK3 block inactive, Kir21 inh 0.7, KCNK9 block inactive and KCNQ1 pot inactive.
